# APP 5'UTR act: activates APP 5'UTR luciferase reporter. 1% of 190,000 active. SH-SY5Y APP 5'UTR luciferase reporter, luminescence; zero percent = DMSO vehicle wells. activation, % at 2 µM;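 active = activation above a set limit, based on mean plus 3 SD of controls, cut at about 140% in these data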
# FLuc stim CS: affects firefly luciferase, flagging false hits in luciferase stimulation screens; P08659; 200,000 tested, under 10 active; activation factor at 10 µM; ATPlite luciferase biochemical, luminescence, 10 min; 0 = ATP-free wells, 1 = DMSO control;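 active = luciferase activation factor, scaled between plate controls, of at least 2 with compound at 10 µM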
# Target sequence (P08659 whole entry, looked up): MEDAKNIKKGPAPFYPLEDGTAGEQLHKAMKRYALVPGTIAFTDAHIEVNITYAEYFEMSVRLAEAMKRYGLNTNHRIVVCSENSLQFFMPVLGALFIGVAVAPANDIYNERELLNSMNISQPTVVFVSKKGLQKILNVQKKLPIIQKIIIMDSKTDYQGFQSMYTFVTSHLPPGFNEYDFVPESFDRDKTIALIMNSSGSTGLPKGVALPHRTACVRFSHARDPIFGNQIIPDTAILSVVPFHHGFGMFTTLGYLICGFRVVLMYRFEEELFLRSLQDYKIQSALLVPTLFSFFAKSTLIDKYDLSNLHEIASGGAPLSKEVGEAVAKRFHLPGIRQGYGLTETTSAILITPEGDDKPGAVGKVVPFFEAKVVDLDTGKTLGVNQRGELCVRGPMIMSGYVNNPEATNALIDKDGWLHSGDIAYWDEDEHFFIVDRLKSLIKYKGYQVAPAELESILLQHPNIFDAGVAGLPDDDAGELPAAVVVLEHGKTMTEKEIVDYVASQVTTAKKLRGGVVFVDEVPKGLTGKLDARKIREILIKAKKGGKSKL
#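 Material: luciferase plus luciferin reagent, cell-free. Medium: PBS buffer for ATP. Also added: ATP substrate, dispensed from a 10.24 µM working solution in PBS. Doses: test compounds dosed from 2 mM stocks in 100% DMSO. Incubation: 10 min post-reagent at room temperature. Technique: light output (luminescence). Read-out basis: luminescence gain marking luciferase activators.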
# FLuc inh counter: counter-screen for luciferase assay inhibitors: firefly luciferase inhibition. P08659. ATPLite firefly luciferase biochemical luminescence, 10 min. inhibition, % at 10 µM. 1.5% of 200,000 active;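 active = inhibition above about 50% when tested at 10 µM, limit read from the data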
# NF-kB neuron act: raises NF-kB expression in human neuronal cells | NF-kB reporter expression; hits give high values | fold change at 12.5 µM | 1.6% of 190,000 active | AID 1239; in the data active = fold change above about 3.3
# STAT1 act: STAT1 signaling activation. NIH 3T3 STAT1-luciferase reporter, IFN-gamma, luminescence; 100% = IFN-gamma alone, no compound. activation (% of control), % at 5.5 µM. 2.6% of 200,000 active;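 active = activation above the screen-wide mean activation plus 3 SD, cut at about 130% in these data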
# APP transl inh: APP translation inhibition | inhibition, % at 2 µM | 0.82% of 190,000 active | AID 1285 | SH-SY5Y APP 5'UTR-luciferase reporter, luminescence;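 active = inhibition above a set limit, derived from the sample mean plus 3 SD, cut at about 45% in these data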
# A number is an active result; i = inactive; nt = no result shown. Hits are enriched below; roughly 4.8% of the tested compounds scored in any of these assays.
SMILES,APP 5'UTR act,FLuc stim CS,FLuc inh counter,NF-kB neuron act,STAT1 act,APP transl inh
COc1cccc(CN2CCC(CO)(CC3CCCCO3)CC2)c1 (configuration not stated),i,i,i,i,i,i
N#CC1=C2C=CC=CN2CC1=O,i,i,i,i,144.5,i
CC(=O)NC(NC(=S)N1CCCCCC1)C(Cl)(Cl)Cl (configuration not stated),i,i,i,nt,i,i
O=c1[nH]c(Nc2nc3ccccc3o2)nc2c1CCCC2,170,i,70,i,i,i
Cc1cc(C)c(NC(=O)c2ccccc2C(=O)c2ccccc2)c(C)c1,i,i,i,i,i,i
O=C(Nc1ccc(Cl)c(Cl)c1)Nc1ccccc1C(=O)O,214.9,i,66.7,7.74,140.3,i
Cc1[nH]n(-c2ccccc2)c(=O)c1C=Nc1cnc2ccccc2c1,i,i,i,i,i,i
Cn1cccc1/C=C1\CCc2ccccc2C1=O,167,i,70,5.9,i,i
Cc1ccc(C)c(SCC(=O)OC/C(O)=C(\C#N)c2nc3ccccc3[nH]2)c1,i,i,i,i,i,i
Nc1ccc2oc(=O)c3ccccc3c2c1,i,i,i,i,134,i
CC1(C)Cc2nc3sc4c(SCC(=O)NCc5ccccc5)ncnc4c3cc2CO1,i,i,i,3.9,129,67
Cc1ccccc1Nc1nn2c(=O)c3ccccc3nc2s1,i,i,i,i,138,i
O=[N+]([O-])c1ccc(O)c(/C=N/Nc2ccccc2Cl)c1,i,i,i,i,i,i
COc1nc(C)ccc1-c1noc(-c2ccncc2)n1,i,i,i,i,130.6,i
Cc1c(C(=O)OCCOC(C)C)[nH]c2c1C(=O)CC(c1ccco1)C2 (configuration not stated),i,i,i,3.5,i,96
COCn1c(-c2ccc(OC)cc2)nc2ccccc21,i,i,75.8,i,128.8,i
Fc1cc(F)cc(NC(=S)N2CCC(c3ccccc3)C2)c1 (configuration not stated),i,i,i,i,141,i
O=C(CSc1ncccn1)N/N=C/c1ccccc1[N+](=O)[O-],i,i,i,i,i,i
C/C(O)=C\c1nc2ccccc2oc1=O,i,i,i,3.6,i,i
CCCCC(CC(O)COCCC)c1n[nH]c(=S)n1-c1ccccc1 (configuration not stated),i,i,i,i,i,i
CCOC(=O)c1sc2nc3c(SCC(=O)O)cc(C(=O)c4ccccc4O)cn3c(=O)c2c1C,i,i,79,i,i,i
O=C(Nc1ccc2nc(-c3cccnc3)[nH]c2c1)C1CCCCC1,i,i,63.7,i,i,i
Cc1cc(C)c2c(N)c(C(=O)Nc3nccs3)sc2n1,i,i,94.5,i,i,i
Cc1cccc(N2C(=O)CC(SC(=Nc3ccccc3)Nc3ccccc3)C2=O)c1 (configuration not stated),i,i,i,i,i,i
O=C(Nc1ccc(CN2CCOCC2)cc1)c1cc2ccccn2n1,i,i,78,i,i,i
SMILES,APP 5'UTR act,FLuc stim CS,FLuc inh counter,NF-kB neuron act,STAT1 act,APP transl inh
COCCNC(=O)/C(C#N)=C/c1cc(C(C)C)c(OC)cc1C,i,i,i,i,i,i
Cc1c(N=C2N=C(NC(=O)Nc3ccc(Cl)cc3)c3ccccc32)c(=O)n(-c2ccccc2)n1C,i,i,i,i,i,i
COc1ccc(C(=O)c2cc([N+](=O)[O-])ccc2N2CCCC2)cc1,i,i,i,i,i,61.1
Brc1ccc(-c2cnc3n2CCCC3)cc1,i,i,i,i,i,i
COc1cc(/C(C)=N/Nc2ccc(C(=O)O)cc2)cc(OC)c1OC,i,i,i,i,i,i
Cc1cc2c(C)nc(-c3ccccc3)nc2o1,i,i,i,i,130,i
COC(=O)c1c(-c2ccc(F)cc2)csc1NC(=O)c1ccco1,i,i,i,i,146,i
Clc1nc(-c2n[nH]nc2Cl)n[nH]1,i,i,i,i,i,i
Cn1cccc1/C=C1\CC(C(C)(C)C)C/C(=C\c2cccn2C)C1=O (configuration not stated),i,i,i,i,i,i
Cc1ccc(-c2cc(C(F)F)n3ncc(C(=O)N4CCc5ccccc54)c3n2)cc1,i,i,i,i,i,87
COc1ccc(N=CC2=C(O)CCCC2=O)cc1,i,i,i,i,136.0,i
COc1cccc(Nc2nc(-c3ccc(O)cc3)cs2)c1,i,i,i,3.9,i,i
Cc1ccc(C(C(=O)NC2CCCC2)N(Cc2cccs2)C(=O)c2csnn2)o1 (configuration not stated),i,nt,nt,i,i,i
CN(C)S(=O)(=O)Oc1cccc(C(=O)Nc2ccc(Cl)c(Cl)c2)c1,174,i,i,4.2,137,i
CCN1CCN(Cc2ccc(NC(=O)Nc3ccccc3Cl)cc2)CC1,141,i,66,i,i,i
COc1ccc(OCCN2C(=O)c3ccccc3C2=O)cc1,i,i,i,i,i,i
COC(=O)c1sccc1NC(=O)C12CC3CC(CC(C3)C1)C2,i,nt,nt,nt,i,i
Fc1ccccc1NC(=S)N1CCC(c2ccccc2)C1 (configuration not stated),i,i,i,i,146,i
CCOC(=O)c1c(C)[nH]c(C(=O)O)c1C,i,i,i,i,i,i
O=C(C=C1SCCS1)/C=C/c1ccco1,158,i,70,5.9,i,i
CCOC(=O)c1nnn(CC(=O)NC(=O)Nc2ccc(F)cc2)c1C(=O)OCC,i,i,i,i,i,i
Cc1cccc(/C=N\Nc2cn[nH]c(=O)c2Cl)c1,i,i,i,i,i,i
COc1cccc(NC(=O)COC(=O)c2nc3nccc(C)n3n2)c1,i,i,i,i,i,i
CCn1ccc(C(=O)Nc2ccccc2Cl)n1,162,i,i,4.1,138,i
CCC(=O)OCn1nnc2ccccc2c1=O,i,i,i,i,i,i
SMILES,APP 5'UTR act,FLuc stim CS,FLuc inh counter,NF-kB neuron act,STAT1 act,APP transl inh
COc1ccc(S(=O)(=O)N2CC(O)C[C@H]2C(=O)OCC(=O)N2CCCCCC2)cc1 (some centres not stated),i,i,i,i,139,i
Clc1ccc(-n2ncc3c(N4CCCCCC4)ncnc32)cc1,i,i,82.6,i,i,i
Cc1ccc(C)c(NC(=O)COC(=O)CC2c3ccccc3CCN2S(=O)(=O)c2ccc(F)cc2)c1 (configuration not stated),i,i,i,i,i,i
Cc1cccc(N=Nc2c(C)nn(-c3ccccc3)c2N)c1C,i,i,i,i,i,i
CC(C)[C@H](NC(=O)c1ccc(C(C)(C)C)cc1)C(=O)Nc1nnc(C2CC2)s1,i,i,i,i,i,i
N#C/C(=C(/O)COC(=O)CSc1ccc2ccccc2c1)c1nc2ccccc2[nH]1,i,i,i,3.5,i,i
O=C(CSc1ncnc2ccccc12)c1cccs1,139.2,i,70.1,4.57,i,i
